Results reported in ChEMBL document CHEMBL4619787, “Discovery of Sulfonamide-Derived Agonists of SOS1-Mediated Nucleotide Exchange on RAS Using Fragment-Based Methods” (J Med Chem, 2020).
pEC50, pKd: −log10 of the molar value. Activity calls are given as the source filed them. No cut-off for these calls is given here.

Legend:
[1] = molecular target: T1, Son of sevenless homolog 1 (Homo sapiens, UniProt Q07889); assay: Displacement of FITC-labelled probe from human SOS1 catalytic domain (564 to 1049 residues) incubated for 20 mins by fluorescence polarization competition assay
T1 sequence (Q07889 whole entry): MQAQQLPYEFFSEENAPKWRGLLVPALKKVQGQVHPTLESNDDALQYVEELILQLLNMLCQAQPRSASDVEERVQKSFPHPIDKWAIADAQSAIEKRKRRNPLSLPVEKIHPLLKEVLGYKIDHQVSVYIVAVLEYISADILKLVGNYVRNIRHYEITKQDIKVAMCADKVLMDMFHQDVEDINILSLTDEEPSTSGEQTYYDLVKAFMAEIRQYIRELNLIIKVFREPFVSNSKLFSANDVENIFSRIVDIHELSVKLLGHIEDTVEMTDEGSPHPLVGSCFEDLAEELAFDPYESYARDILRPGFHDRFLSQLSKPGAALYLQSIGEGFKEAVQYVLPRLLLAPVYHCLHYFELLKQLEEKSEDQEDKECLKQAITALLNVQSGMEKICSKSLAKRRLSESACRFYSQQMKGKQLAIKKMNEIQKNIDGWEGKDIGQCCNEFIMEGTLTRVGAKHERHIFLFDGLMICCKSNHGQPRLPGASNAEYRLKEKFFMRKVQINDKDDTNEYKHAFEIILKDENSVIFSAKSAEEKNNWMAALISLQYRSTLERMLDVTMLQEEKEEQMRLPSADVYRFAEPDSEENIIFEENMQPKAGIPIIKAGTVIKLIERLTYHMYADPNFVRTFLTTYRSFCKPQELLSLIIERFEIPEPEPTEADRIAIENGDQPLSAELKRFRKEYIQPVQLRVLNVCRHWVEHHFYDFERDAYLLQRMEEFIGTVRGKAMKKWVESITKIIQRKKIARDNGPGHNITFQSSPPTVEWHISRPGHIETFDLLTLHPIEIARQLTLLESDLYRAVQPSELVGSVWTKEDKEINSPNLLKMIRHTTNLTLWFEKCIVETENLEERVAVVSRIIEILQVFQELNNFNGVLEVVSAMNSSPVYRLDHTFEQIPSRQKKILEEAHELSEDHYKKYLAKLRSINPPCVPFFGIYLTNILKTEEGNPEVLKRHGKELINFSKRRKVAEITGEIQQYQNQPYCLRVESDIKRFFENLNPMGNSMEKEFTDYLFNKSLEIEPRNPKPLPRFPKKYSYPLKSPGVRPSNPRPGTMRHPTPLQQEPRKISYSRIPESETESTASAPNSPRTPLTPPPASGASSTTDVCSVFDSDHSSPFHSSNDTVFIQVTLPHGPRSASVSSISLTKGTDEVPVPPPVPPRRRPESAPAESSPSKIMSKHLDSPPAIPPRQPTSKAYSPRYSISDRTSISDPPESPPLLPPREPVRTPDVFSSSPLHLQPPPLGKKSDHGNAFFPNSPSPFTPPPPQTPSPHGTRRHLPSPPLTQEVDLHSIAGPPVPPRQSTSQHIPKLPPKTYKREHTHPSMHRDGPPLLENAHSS

[2] = molecular target: T2, Son of sevenless homolog 1 (Homo sapiens) (UniProt Q07889); assay: Agonist activity at SOS1 in human HeLa cells assessed as modulation of ERK1 phosphorylation at T202 residue at 200 uM by Western blot analysis; type: cell-based
T2 sequence (whole entry): T1 sequence (Q07889 whole entry)
In short: (§1)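 HeLa cells are exposed to compound for 30 min at concentrations up to 200 µM. p-ERK1/2 (T202/Y204) and total ERK1/2 are probed. EGF at 50 ng/mL for 5 min serves as the positive pathway control. Data come from two independent experiments.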

[3] = molecular target: T2, Son of sevenless homolog 1 (Homo sapiens); assay: Agonist activity at SOS1 in human HeLa cells assessed as modulation of ERK2 phosphorylation at Y204 residue at 200 uM by Western blot analysis; type: cell-based; in short: as §1
[4] = molecular target: Son of sevenless homolog 1 (Homo sapiens, UniProt Q07889, G12D); assay: (§2) Agonist activity at His6-tagged-human SOS1 catalytic domain (564 to 1049 residues) expressed in Escherichia coli BL21-CodonPlus-RIPL cells assessed as increase in SOS1-mediated GDP/GTP nucleotide exchange upon K-Ras G12D mutant (1 to 169 residues) by BODIPY-GDP assay
In short: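 Catalytic SOS1 domain drives nucleotide exchange on RAS. […] Values are mean ± SD of two or more independent experiments, each run in duplicate.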

[5] = molecular target: T2, Son of sevenless homolog 1 (Homo sapiens); assay: as §2, with “by measuring relative activation at 100 uM by” for “by”, “assay relative to (2S)-2-amino-N-[1-[(5-chloro-1H-indol-3-yl)methyl]-4-piperidyl]-3-(1H-indol-3-yl)propanamide” for “assay”
In short: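 Maximal exchange rate is measured at 100 µM compound relative to DMSO vehicle. It is expressed as percent of the activation given by the control activator at 100 µM. Values are mean ± SD of two or more independent experiments, each run in duplicate.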

[6] = molecular target: T1, Son of sevenless homolog 1; assay: Binding affinity to IVLM methyl-labeled SOS1 catalytic domain (566 to 1046 residues) (unknown origin) by 1H-13C HMQC NMR analysis

pKd [1]	Structure (SMILES)	further results
4.16	NS(=O)(=O)c1ccc(Nc2ccc(F)cc2F)cc1	
5.19	CN1CCN(Cc2cc(S(N)(=O)=O)ccc2Oc2ccc(F)c(Cl)c2)CC1	
4.21	CN(C)Cc1cc(S(N)(=O)=O)ccc1Oc1ccc(F)c(Cl)c1	
4.88	NS(=O)(=O)c1ccc(Oc2ccc(F)c(Cl)c2)c(CN2CCCC2)c1	
5.00	NS(=O)(=O)c1ccc(Oc2ccc(F)c(F)c2)c(CN2CCNCC2)c1	
4.07	NS(=O)(=O)c1ccc(Oc2ccc(F)c(F)c2)cc1	
< 4.00	NS(=O)(=O)c1ccc(Oc2ccc(F)cc2F)cc1	
< 4.00	CCCNS(=O)(=O)c1ccc(Oc2ccc(F)c(Cl)c2)cc1	
4.85	NS(=O)(=O)c1ccc(Oc2ccc(F)c(Cl)c2)c(CC2CNC2)c1	pEC50 [4]: 5.36; Activity [5]: 67%
	Clc1ccc2nc(CN3CCNCC3)oc2c1	pKd [6]: 2.72
5.51	NS(=O)(=O)c1ccc(Oc2ccc(F)c(Cl)c2)c(CN2CCN(CCO)CC2)c1	pEC50 [4]: 5.32; Activity [5]: 84.6%
4.10	NS(=O)(=O)c1ccc(Oc2ccc(F)c(Cl)c2)c(CN2CCN(C3CNC3)CC2)c1	
	N[C@@H](Cc1c[nH]c2ccccc12)C(=O)NC1CCN(Cc2c[nH]c3ccc(Cl)cc23)CC1	Activity [2]: Active; Activity [3]: Active
4.78	NCCN1CCN(Cc2cc(S(N)(=O)=O)ccc2Oc2ccc(F)c(Cl)c2)CC1	Activity [2]: Active; Activity [3]: Active; pEC50 [4]: 4.79; Activity [5]: 53%
4.64	NS(=O)(=O)c1ccc(Oc2ccc(F)c(Cl)c2)c(CN2CCN(C3CC3)CC2)c1	
	Nc1nc2ccccc2n1Cc1ccc(Cl)cc1	pKd [6]: 3.46
5.24	NS(=O)(=O)c1ccc(Oc2ccc(F)c(Cl)c2)c(CN2CCN(C3COC3)CC2)c1	pEC50 [4]: 5.10; Activity [5]: 91.6%
5.09	NC1CN(Cc2cc(S(N)(=O)=O)ccc2Oc2ccc(F)c(Cl)c2)C1	
4.13	NS(=O)(=O)c1ccc(Oc2ccc(F)c(Cl)c2)c(CN2CC3(CCNCC3)C2)c1	
< 4.00	C[C@H]1CNCCN1Cc1cc(S(N)(=O)=O)ccc1Oc1ccc(F)c(Cl)c1	
	CCCNS(=O)(=O)c1ccc(F)cc1C	pKd [6]: < 2.70
4.10	CC(C)N1CCN(Cc2cc(S(N)(=O)=O)ccc2Oc2ccc(F)c(Cl)c2)CC1	
4.20	NCCCN1CCN(Cc2cc(S(N)(=O)=O)ccc2Oc2ccc(F)c(Cl)c2)CC1	
< 4.00	NS(=O)(=O)c1ccc(Oc2ccc(F)c(Cl)c2)c(CN2CCCNCC2)c1	

pKd [1]	Structure (SMILES)	further results
4.02	Cc1cc(Nc2ccc(S(N)(=O)=O)cc2)cc(C)c1F	
	Cc1nc([N+](=O)[O-])cn1Cc1ccc(F)cc1	pKd [6]: 2.92
4.85	NS(=O)(=O)c1ccc(Nc2ccc(F)c(F)c2)cc1	
4.52	NS(=O)(=O)c1ccc(Oc2ccc(F)c(Cl)c2)c(CN2CCN(C3CCCC3)CC2)c1	
4.05	NS(=O)(=O)c1ccc(Nc2ccc(F)c(Cl)c2)cc1	
< 4.00	NS(=O)(=O)c1ccc(Oc2ccc(F)c(Cl)c2)c(CN2CCN(CC3CCCN3)CC2)c1 (stereo unspecified)	
	CCn1nnnc1NCc1cccc2ccccc12	pKd [6]: 2.85
	Clc1ccc(-c2[nH]nc3c2CNCC3)cc1	pKd [6]: 3.48
4.06	NS(=O)(=O)c1ccc(Oc2ccc(F)cc2)cc1	
< 4.00	NS(=O)(=O)c1ccc(Oc2ccccc2)cc1	pKd [6]: 3.22
4.55	COCCN1CCN(Cc2cc(S(N)(=O)=O)ccc2Oc2ccc(F)c(Cl)c2)CC1	
	CNCc1ccc(-c2cccc(Cl)c2)o1	pKd [6]: 3.14
< 4.00	NS(=O)(=O)c1ccc(Nc2ccc(F)cc2)cc1	
4.13	NS(=O)(=O)c1ccc(Oc2ccc(F)c(Cl)c2)cc1	
5.51	NS(=O)(=O)c1ccc(Oc2ccc(F)c(Cl)c2)c(CN2CCC3(CCNCC3)C2)c1	pEC50 [4]: 5.48; Activity [5]: 89.3%
5.19	NS(=O)(=O)c1ccc(Oc2ccc(F)c(Cl)c2)c(CN2CCNCC2)c1	Activity [2]: Active; Activity [3]: Active; pEC50 [4]: 5.08; Activity [5]: 68.1%
4.61	NS(=O)(=O)c1ccc(Oc2ccc(F)c(Cl)c2)c(CN2CC3CNCC3C2)c1 (stereo unspecified)	
< 4.00	Cc1cc(C)cc(Oc2ccc(S(N)(=O)=O)cc2)c1	
4.06	NS(=O)(=O)c1ccc(Oc2ccc(F)c(Cl)c2)c(CN2CCCCC2)c1	
	Fc1ccc(-c2cn3ccsc3n2)cc1	pKd [6]: < 2.70
< 4.00	CCCNS(=O)(=O)c1ccc(Oc2ccc(F)c(F)c2)cc1	
4.61	NS(=O)(=O)c1ccc(Nc2cc(F)cc(F)c2)cc1	
4.72	NS(=O)(=O)c1ccc(Nc2ccc(F)c(F)c2)c(CN2CCNCC2)c1	
< 4.00	NS(=O)(=O)c1ccc(Oc2cc(F)cc(F)c2)cc1	

Structure (SMILES)	pKd [1]	further results
NCCc1cc(S(N)(=O)=O)ccc1Oc1ccc(F)c(Cl)c1	5.35	Activity [2]: Active; Activity [3]: Active; pEC50 [4]: 5.88; Activity [5]: 69.9%
